Compound activity (PubChem BioAssay)
Compounds with a hit are over-represented: about 2.4% of the library has one in this group of screens.
LMPTP inh – LMPTP phosphatase inhibitors, primary screen, biochemical, fluorescence intensity, uHTS; Low molecular weight phosphotyrosine protein phosphatase (Homo sapiens), P24666; recombinant LMPTP-A, OMFP fluorogenic substrate; inhibition, % at 20 µM; 360,000 compounds, 0.22% hits;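 active = compounds that cut the enzyme signal by at least half of the control window in the single-dose screen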;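 note: plate controls were DMSO wells with enzyme plus substrate for no effect and substrate without enzyme for full effect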
Target sequence (P24666 whole entry, looked up): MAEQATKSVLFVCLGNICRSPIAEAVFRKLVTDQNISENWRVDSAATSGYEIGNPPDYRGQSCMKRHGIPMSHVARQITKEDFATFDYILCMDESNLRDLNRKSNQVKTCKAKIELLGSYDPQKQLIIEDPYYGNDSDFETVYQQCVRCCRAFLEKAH
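Material: LMPTP-A; amount: 0.625 nM enzyme; doses: single 20 µM dose; times: reaction 50 min, room temperature, dark; technique: fluorescence intensity of OMFP turnover product; benchmarks: no-enzyme and uninhibited controls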
NadD block – inhibitors of S. aureus NadD, primary screen, biochemical, colorimetric, uHTS; AID 602399, 2012; inhibition, % at 20 µM; 360,000 compounds, 0.78% hits; purified NadD enzyme, colorimetric absorbance read-out; in the data active = inhibition above about 26%
Scp1 inh – Scp-1 phosphatase inhibitors, primary screen, biochemical, colorimetric, uHTS; Carboxy-terminal domain RNA polymerase II polypeptide A small phosphatase 1 (Homo …; Recombinant Scp1, phosphopeptide, malachite green phosphate absorbance; 340,000 compounds, 0.88% hits; AID 493091, 2011; inhibition, % at 20 µM;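 active = inhibition above about 50% at 20 µM, limit read from the data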;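 note: plate controls were DMSO wells with enzyme for no effect and wells lacking enzyme for full effect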
Target sequence (Q9GZU7 76-261 limits assumed): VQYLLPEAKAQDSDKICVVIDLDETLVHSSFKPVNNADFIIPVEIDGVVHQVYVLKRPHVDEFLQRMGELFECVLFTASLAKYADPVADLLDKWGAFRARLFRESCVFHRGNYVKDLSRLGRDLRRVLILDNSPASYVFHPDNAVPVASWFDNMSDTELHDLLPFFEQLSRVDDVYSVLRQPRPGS
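Times: enzyme reaction 45 min at room temperature, colour 5 min, stabilisation 30 min. Material: SCP-1 catalytic fragment, aa 76-261. Medium: Acidic Tris acetate buffer with magnesium and detergent. Signal: colorimetric free-phosphate detection, absorbance 630 nm. Read-out basis: % inhibition of SCP-1 phosphate liberation. Reagent: Phosphorylated 17-residue peptide substrate.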
DNMT1 block – human DNMT1 methyltransferase inhibitors, primary screen, biochemical, molecular beacon, fluorescence, HinP1I cleavage, uHTS | AID 588458, 2011 | inhibition (reported as % activation of signal), % at 10 µM | 360,000 compounds, 0.83% hits; in the data active = inhibition above about 50%
SUMO1 PPI mod – modulators of SUMO1 protein-protein interactions, primary screen, biochemical, uHTS. Small ubiquitin-related modifier 1 (Homo sapiens), P63165. SUMO1 binding to a labelled peptide, TR-FRET, 1 h. inhibition, % at 20 µM. 360,000 compounds, 0.33% hits. AID 602429, 2012; in the data active = inhibition above about 37%
Target sequence (P63165 whole entry, looked up): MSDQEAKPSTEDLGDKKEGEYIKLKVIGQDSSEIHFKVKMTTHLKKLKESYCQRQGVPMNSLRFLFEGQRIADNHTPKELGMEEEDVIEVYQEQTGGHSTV
STEP block – STEP phosphatase inhibitors, primary screen, biochemical, fluorescence intensity, uHTS. Tyrosine-protein phosphatase non-receptor type 5 (Homo sapiens), P54829. recombinant STEP, OMFP fluorogenic substrate. inhibition, % at 20 µM. 360,000 compounds, 0.25% hits. AID 588621, 2011;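 active = inhibition at 20 µM, scaled per plate between control wells, above about 37%, limit read from the data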;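 note: 0% = DMSO with enzyme and substrate and 100% = substrate only without enzyme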
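Material: STEP (striatal-enriched tyrosine phosphatase) enzyme, cell-free | Medium: 50 mM Bis-Tris pH 6.0 with 2.5 mM DTT and 0.005% Tween 20 | Read-out: Percent inhibition scaled to no-enzyme and uninhibited-enzyme controls, plate-pattern corrected | Signal: Fluorescence read at 480 nm ex / 540 nm em | Times: 20 min reaction, room temperature, in the dark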
Beacon interf DR – spectral interference with molecular beacon fluorescence, dose response, artefact control for DNMT1 inhibitor project, biochemical, fluorescent molecular beacon; shares compounds with DNMT1 block; spectral interference counter-screen; IC50, µM; 200 tested, under 10 active; AID 602382, 2012; call rule not given here
DNMT1 confirm – DNMT1 methyltransferase inhibitor retest, confirmation, biochemical, molecular beacon, fluorescence, single concentration; DNMT1 molecular beacon HinP1I cleavage; inhibition, % at 10 µM; 2,300 compounds, 8% hits; shares compounds with DNMT1 block;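 active = average inhibition of at least 30% in the single-concentration confirmation test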
Beacon interf – counter-screen for DNMT1 inhibitors: spectral interference | 2,300 compounds, 1% hits | DNMT1 molecular beacon spectral interference counterscreen, fluorescence 485/520 | AID 602387 | shares compounds with DNMT1 block | activation (fluorescence interference), % at 10 µM;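 active = activation of at least 30% at 10 µM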;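 note: DNMT1 catalytic domain with a HinP1I cleavage step and a FAM/dabcyl DNA beacon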
Starred values were filed as active, the others as inactive; . = no result given.

SMILES	LMPTP inh	NadD block	Scp1 inh	DNMT1 block	SUMO1 PPI mod	STEP block	DNMT1 confirm	Beacon interf	others
O=C(N/N=C/c1ccc(Cl)c([N+](=O)[O-])c1)c1cc(-c2ccccc2)nc2ccccc12	0	19	-1	15	3	2	.	.
CCOCCCNC(=O)c1ccccc1SCC	0	1	3	52*	4	2	3	7
CCNC(=O)COC(=O)c1cc(-c2ccco2)nc2ccccc12	5	5	70*	71*	-2	0	12	3
C/C(=N/NC(=O)c1cc(-c2cccc([N+](=O)[O-])c2)n[nH]1)c1cccc(O)c1	0	6	-2	89*	-14	0	3	5
COC(=O)c1c(C(=O)OC)c(-c2ccc(OC)cc2)n2c1CS(=O)(=O)C2	-1	0	-7	4	2	0	.	.
CC(=O)N(CN1C(=O)c2ccccc2C1=O)c1cccc(C)c1	1	-5	-2	-2	-9	-3	.	.
CCn1cc(S(=O)(=O)NCCc2ccc(OC)c(OC)c2)cn1	1	2	1	83*	-2	0	3	0
CCOc1ccccc1C(=O)OCC(=O)Nc1cccc(S(=O)(=O)NC2=NCCCCC2)c1	-1	-3	-2	1	-1	0	.	.
O=C(Cn1cc(COc2ccc(C(=O)c3ccccc3)cc2)nn1)c1ccc(O)cc1	0	5	-14	39	5	-5	.	.
Cc1cccc(OCC(=O)Nc2cccc(-c3nnc(-c4ccccc4)o3)c2)c1C	0	1	2	57*	2	-1	-2	-3
CCN(C(=O)COC(=O)/C=C/c1ccco1)C1CCCCC1	7	5	72*	75*	-15	20	6	3
CN(/N=C/c1c[nH]c2ccccc12)c1cnn(-c2ccc(F)c(Cl)c2)c(=O)c1Cl	1	18	3	111*	-1	-3	3	8
O=C1OC2(c3ccccc31)c1ccccc1-c1ccccc12	2	-5	-5	-2	6	-4	.	.
CCC(=O)c1ccc(OCc2cn(CC(=O)c3ccc(O)cc3)nn2)cc1	1	5	-8	54*	2	2	10	-3
CSc1ccccc1OCc1cc(C(=O)N(C)Cc2ccncn2)no1	0	1	-5	-2	1	1	.	.
CC(C)(C)c1ccc(/C=N/NC(=O)C2CCCC2)cc1	2	-3	-2	77*	-7	-2	1	2
OCCCNCc1ccc(N(c2ccccc2)c2ccccc2)cc1	-1	-7	-3	6	-5	0	.	.
CCc1nc2sc3ccccc3c(=O)c2c(=O)n1Cc1ccco1	58*	7	47	88*	18	-5	3	5
CCCCOc1ccc(-c2nnc(-c3ccncc3)o2)cc1	-1	7	-7	2	0	-1	.	.
CC(=O)OCCc1c2ccccc2c(CCCN(C)C)c2ccccc12	3	-4	-10	51*	-46	0	3	2
NC(CC(=O)NC(c1ccccc1)(c1ccccc1)c1ccccc1)C(=O)O (stereo unspecified)	-2	4	-7	1	1	-2	.	.
CN(C(=O)COC(=O)c1ccc([N+](=O)[O-])cc1N)c1ccccc1	0	-5	-4	7	-9	0	.	.
Cn1nnc2cc(NC(=O)Nc3cccc(C(F)(F)F)c3)ccc21	-3	-5	-10	3	0	-1	.	.
COc1ccc2cc3cc(C(=O)Nc4ccc5c(c4)OCO5)oc3nc2c1	1	-1	1	60*	-2	-3	1	0
COc1ccc(N=Cc2oc3ccc4ccccc4c3c2O)cc1	11	-2	40	60*	-15	20	4	2
SMILES	LMPTP inh	NadD block	Scp1 inh	DNMT1 block	SUMO1 PPI mod	STEP block	DNMT1 confirm	Beacon interf	others
Cc1ccc(OCC(=O)Nc2nnc(S(=O)(=O)N3CCCCCC3)s2)cc1	-1	4	-3	7	6	2	.	.
CCN1CCN(c2ccc(S(=O)(=O)N3CCOCC3)cc2NC(=O)C(C)Oc2ccc(Cl)cc2)CC1 (stereo unspecified)	-1	5	3	-4	12	1	.	.
Cc1ccc(NC(=O)Cn2cnc(C(=O)Nc3ccc(C)c(C)c3)n2)cc1C	-1	3	4	52*	-3	1	2	3
COC(=O)c1ccc(C2/C(=C(\O)c3ccc4c(c3)OCCO4)C(=O)C(=O)N2CCCN2CCOCC2)cc1 (stereo unspecified)	2	0	-8	1	-1	2	.	.
Cc1ccc(-n2ncc3c2CCCC3NC(=O)c2ccoc2)cc1C (stereo unspecified)	1	1	-5	-2	5	-1	.	.
CCCSc1nc2c(c(=O)[nH]c(=O)n2C)n1Cc1ccc(C)cc1	0	1	-2	54*	1	1	0	1
CCOC(=O)C1CCN(S(=O)(=O)c2ccc3oc(=O)ccc3c2)CC1	0	-4	4	0	2	-1	.	.
Cc1cc(C(=O)N/N=C/c2ccco2)n[nH]1	0	-3	-1	1	-6	-1	.	.
COc1ccc(-c2nn(-c3ccccc3)cc2/C=N/NS(=O)(=O)c2ccccc2)cc1	5	3	-11	-10	-4	-2	.	.
